Reference: ChEMBL document CHEMBL1165965, “Synthesis and structure-activity relationships of 1,2,3,4-tetrahydropyrido[2,3-b]pyrazines as potent and selective inhibitors of the anaplastic lymphoma kinase” (Bioorg Med Chem, 2010)

Assays:
[1] = target: Serine/threonine-protein kinase tousled-like 2 (Homo sapiens) (UniProt Q86UE8); assay: Inhibition of TLK2 at 1 uM
[2] = target: T1, Ephrin type-A receptor 3 (Homo sapiens) (UniProt P29320); assay: Inhibition of EPHA3 at 1 uM
T1 sequence (whole entry): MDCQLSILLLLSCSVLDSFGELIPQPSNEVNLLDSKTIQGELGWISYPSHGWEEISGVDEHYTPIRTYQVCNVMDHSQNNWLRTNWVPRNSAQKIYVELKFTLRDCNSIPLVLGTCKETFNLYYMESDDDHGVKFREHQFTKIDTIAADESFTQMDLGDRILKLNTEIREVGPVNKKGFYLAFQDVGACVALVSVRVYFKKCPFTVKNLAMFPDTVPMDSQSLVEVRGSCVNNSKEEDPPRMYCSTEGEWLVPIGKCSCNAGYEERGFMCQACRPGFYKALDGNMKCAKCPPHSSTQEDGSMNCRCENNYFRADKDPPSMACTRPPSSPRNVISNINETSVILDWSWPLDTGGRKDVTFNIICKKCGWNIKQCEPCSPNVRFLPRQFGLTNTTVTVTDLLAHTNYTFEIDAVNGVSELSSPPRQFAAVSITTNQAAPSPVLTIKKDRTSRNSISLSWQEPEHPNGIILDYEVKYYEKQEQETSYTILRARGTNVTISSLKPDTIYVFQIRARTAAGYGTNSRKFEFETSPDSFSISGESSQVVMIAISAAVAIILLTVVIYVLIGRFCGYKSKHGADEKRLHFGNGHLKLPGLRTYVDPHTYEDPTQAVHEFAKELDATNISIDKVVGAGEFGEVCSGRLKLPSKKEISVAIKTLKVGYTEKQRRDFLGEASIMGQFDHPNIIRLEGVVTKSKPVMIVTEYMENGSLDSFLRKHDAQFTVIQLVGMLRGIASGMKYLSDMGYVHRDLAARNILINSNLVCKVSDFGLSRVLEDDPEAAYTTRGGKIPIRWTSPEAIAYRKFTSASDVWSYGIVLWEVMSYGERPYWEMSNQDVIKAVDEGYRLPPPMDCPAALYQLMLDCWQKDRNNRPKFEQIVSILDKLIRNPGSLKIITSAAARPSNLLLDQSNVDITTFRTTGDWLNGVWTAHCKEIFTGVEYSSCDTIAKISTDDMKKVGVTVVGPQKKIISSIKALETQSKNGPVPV
In short: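 Single-concentration screen using Ambit Bioscience KINOMEscan technology across a panel of 250–400 kinases. Per-kinase inhibition from this screen was summarized as S(90), the fraction of kinases inhibited by more than 90%.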

[3] = target: Non-receptor tyrosine-protein kinase TYK2 (Homo sapiens) (UniProt P29597); assay: Inhibition of TYK2 JH1 catalytic domain at 1 uM
In short: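 Single-concentration screen on the Ambit KINOMEscan platform, run against a panel of 250–400 kinases. Per-kinase inhibition was also summarized as S(90), the fraction of kinases inhibited by more than 90%.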

[4] = target: cAMP-dependent protein kinase catalytic subunit beta (Homo sapiens) (UniProt P22694); assay: Inhibition of PKAC-beta at 1 uM
[5] = target: T2, Serine/threonine-protein kinase ULK3 (Homo sapiens) (UniProt Q6PHR2); assay: Inhibition of ULK3 at 1 uM
T2 sequence (whole entry): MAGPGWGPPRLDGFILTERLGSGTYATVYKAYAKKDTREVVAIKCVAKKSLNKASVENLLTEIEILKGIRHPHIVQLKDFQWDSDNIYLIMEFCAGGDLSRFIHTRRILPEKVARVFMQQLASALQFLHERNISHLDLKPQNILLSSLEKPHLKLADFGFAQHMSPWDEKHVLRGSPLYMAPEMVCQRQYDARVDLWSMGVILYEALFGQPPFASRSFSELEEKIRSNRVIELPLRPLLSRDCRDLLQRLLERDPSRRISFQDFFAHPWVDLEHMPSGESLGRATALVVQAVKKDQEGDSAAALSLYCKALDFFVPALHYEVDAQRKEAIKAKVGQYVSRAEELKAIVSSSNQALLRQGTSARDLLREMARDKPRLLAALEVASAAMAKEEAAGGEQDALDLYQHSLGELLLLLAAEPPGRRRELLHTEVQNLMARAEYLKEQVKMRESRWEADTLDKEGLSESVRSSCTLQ

[6] = target: T3, Cyclin-dependent kinase-like 5 (Homo sapiens) (UniProt O76039); assay: Inhibition of CDKL5 at 1 uM
T3 sequence (whole entry): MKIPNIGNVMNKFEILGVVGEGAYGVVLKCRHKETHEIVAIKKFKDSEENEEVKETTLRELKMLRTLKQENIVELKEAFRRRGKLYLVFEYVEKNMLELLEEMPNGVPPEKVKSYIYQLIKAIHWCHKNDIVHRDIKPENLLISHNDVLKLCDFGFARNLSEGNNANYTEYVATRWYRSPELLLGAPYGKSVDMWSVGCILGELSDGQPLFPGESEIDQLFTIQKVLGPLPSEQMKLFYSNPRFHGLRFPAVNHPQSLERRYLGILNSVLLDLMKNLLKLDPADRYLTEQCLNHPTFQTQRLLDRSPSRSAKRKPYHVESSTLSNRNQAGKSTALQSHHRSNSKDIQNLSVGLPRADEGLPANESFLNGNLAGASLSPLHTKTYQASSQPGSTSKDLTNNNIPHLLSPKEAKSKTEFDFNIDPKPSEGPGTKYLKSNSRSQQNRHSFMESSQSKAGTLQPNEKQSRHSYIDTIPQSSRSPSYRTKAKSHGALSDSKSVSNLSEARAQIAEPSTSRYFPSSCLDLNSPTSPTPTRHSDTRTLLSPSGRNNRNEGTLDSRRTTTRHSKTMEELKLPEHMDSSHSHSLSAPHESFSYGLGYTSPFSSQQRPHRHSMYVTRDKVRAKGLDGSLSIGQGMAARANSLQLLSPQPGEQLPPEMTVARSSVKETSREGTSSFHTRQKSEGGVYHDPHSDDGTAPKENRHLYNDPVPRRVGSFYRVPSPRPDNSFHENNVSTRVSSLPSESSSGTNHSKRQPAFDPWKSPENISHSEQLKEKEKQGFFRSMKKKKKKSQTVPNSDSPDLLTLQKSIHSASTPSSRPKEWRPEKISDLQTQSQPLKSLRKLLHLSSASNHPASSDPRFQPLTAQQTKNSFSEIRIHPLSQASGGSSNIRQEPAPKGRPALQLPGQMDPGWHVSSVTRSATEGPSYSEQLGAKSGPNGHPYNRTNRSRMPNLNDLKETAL

[7] = target: Serine/threonine-protein kinase Nek7 (Homo sapiens) (UniProt Q8TDX7); assay: Inhibition of NEK7 at 1 uM
Sequence of Serine/threonine-protein kinase Nek7 (Homo sapiens) (Q8TDX7 whole entry, looked up): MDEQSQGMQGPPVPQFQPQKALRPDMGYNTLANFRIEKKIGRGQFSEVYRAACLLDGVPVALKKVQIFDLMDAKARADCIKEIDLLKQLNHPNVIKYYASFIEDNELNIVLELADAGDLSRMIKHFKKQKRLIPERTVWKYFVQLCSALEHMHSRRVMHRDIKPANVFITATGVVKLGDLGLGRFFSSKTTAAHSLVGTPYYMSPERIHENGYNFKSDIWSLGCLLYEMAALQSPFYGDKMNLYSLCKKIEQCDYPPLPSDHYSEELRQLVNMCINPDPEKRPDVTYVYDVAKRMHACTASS

Sequence of Non-receptor tyrosine-protein kinase TYK2 (Homo sapiens) (P29597 whole entry, the tested form may be a part): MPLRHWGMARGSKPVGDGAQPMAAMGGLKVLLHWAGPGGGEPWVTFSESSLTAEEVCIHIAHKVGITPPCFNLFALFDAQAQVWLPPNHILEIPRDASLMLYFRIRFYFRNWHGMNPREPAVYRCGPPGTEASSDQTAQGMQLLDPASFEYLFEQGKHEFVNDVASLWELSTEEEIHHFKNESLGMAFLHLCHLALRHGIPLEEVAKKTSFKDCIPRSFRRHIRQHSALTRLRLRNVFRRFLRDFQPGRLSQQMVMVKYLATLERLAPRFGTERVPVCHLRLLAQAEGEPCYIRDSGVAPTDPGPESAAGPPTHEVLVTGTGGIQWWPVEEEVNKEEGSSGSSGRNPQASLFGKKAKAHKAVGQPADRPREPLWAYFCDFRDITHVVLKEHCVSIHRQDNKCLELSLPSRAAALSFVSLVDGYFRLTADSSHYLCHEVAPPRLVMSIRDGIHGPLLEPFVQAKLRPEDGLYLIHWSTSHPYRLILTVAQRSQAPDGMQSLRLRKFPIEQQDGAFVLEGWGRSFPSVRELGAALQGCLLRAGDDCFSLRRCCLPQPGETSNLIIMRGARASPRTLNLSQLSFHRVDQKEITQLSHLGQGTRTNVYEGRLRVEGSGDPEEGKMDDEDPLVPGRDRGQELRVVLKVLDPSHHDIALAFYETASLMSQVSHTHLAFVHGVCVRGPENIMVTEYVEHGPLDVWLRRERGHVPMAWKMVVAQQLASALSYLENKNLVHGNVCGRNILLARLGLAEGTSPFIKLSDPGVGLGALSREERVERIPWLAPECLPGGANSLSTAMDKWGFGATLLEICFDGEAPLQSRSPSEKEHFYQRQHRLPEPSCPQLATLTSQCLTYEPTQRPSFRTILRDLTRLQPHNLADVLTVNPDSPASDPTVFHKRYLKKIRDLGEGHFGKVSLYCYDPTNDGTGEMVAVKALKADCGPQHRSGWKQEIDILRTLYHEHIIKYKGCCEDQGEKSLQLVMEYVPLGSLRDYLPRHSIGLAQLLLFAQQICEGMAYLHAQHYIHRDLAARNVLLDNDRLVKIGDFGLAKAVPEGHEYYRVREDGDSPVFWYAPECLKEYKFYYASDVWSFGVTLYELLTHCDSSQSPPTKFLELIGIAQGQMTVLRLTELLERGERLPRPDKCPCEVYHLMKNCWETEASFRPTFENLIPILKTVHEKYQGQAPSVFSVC
Sequence of Serine/threonine-protein kinase tousled-like 2 (Homo sapiens) (Q86UE8 whole entry, looked up): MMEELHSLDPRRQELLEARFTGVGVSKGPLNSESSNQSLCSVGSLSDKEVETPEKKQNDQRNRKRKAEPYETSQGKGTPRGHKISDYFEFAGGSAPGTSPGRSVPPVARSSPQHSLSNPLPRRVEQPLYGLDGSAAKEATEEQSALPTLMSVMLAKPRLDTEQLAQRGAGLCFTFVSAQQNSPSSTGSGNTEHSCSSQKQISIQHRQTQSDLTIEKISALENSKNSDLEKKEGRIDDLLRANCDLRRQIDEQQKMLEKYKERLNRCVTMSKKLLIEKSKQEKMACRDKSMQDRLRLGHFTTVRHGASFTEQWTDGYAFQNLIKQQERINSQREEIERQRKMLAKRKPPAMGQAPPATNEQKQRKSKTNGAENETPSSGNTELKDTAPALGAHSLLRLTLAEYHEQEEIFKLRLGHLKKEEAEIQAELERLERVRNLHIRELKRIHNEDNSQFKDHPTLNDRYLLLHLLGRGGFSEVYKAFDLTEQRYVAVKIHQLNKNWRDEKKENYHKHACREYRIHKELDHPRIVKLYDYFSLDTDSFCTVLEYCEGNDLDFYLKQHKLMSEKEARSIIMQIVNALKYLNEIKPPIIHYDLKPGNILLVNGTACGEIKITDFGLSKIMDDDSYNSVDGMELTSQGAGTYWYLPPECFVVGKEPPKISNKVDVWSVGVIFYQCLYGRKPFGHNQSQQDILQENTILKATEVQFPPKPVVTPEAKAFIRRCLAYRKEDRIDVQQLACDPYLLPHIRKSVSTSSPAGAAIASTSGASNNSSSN

CN1CCN(c2ccc(-c3cnc4c(c3)N(Cc3cc(F)ccc3F)CCN4)cn2)CC1
inhibition [1]: < 50%
inhibition [2]: < 50%
inhibition [3]: < 50%
inhibition [4]: < 50%
inhibition [5]: < 50%
inhibition [6]: < 50%
inhibition [7]: < 50%

O=C(c1ccc(-c2cnc3c(c2)N(Cc2cc(Cl)ccc2C(F)(F)F)CCN3)cc1)N1CCC(N2CCCC2)CC1
inhibition [1]: < 50%
inhibition [2]: < 50%
inhibition [3]: < 50%
inhibition [4]: < 50%

O=C(c1ccc(-c2cnc3c(c2)N(Cc2cc(Cl)ccc2C(F)(F)F)CCN3)cc1)N1CCCCC1
inhibition [1]: < 50%
inhibition [2]: < 50%
inhibition [3]: < 50%
inhibition [4]: < 50%

CN1CCN(c2ccc(-c3cnc4c(c3)N(Cc3c(F)ccc(F)c3Cl)CCN4)cn2)CC1
inhibition [1]: < 50%
inhibition [2]: < 50%
inhibition [3]: < 50%
inhibition [4]: < 50%
inhibition [5]: < 50%
inhibition [6]: < 50%
inhibition [7]: < 50%

COC1CCN(C(=O)c2ccc(-c3cnc4c(c3)N(Cc3cc(Cl)ccc3C(F)(F)F)CCN4)cc2)CC1
inhibition [1]: < 50%
inhibition [2]: < 50%
inhibition [3]: < 50%
inhibition [4]: < 50%

O=C(O)c1ccc(-c2cnc3c(c2)N(Cc2cc(Cl)ccc2C(F)(F)F)CCN3)cc1
inhibition [1]: < 50%
inhibition [2]: < 50%
inhibition [3]: < 50%
inhibition [4]: < 50%

CC(=O)N1CCN(c2cc(-c3cnc4c(c3)N(Cc3cc(Cl)ccc3C(F)(F)F)CCN4)ccn2)CC1
inhibition [1]: < 50%
inhibition [2]: < 50%
inhibition [3]: 72%
inhibition [4]: < 50%
inhibition [5]: < 50%
inhibition [6]: < 50%
inhibition [7]: < 50%

FC(F)(F)c1ccc(Cl)cc1CN1CCNc2ncc(-c3ccnc(N4CCNCC4)c3)cc21
inhibition [1]: < 50%
inhibition [2]: < 50%
inhibition [3]: 72%
inhibition [4]: < 50%
inhibition [5]: < 50%
inhibition [6]: < 50%
inhibition [7]: < 50%

CN1CCN(c2ccc(-c3cnc4c(c3)N(Cc3cc(Cl)ccc3C(F)(F)F)CCN4)cn2)CC1
inhibition [1]: < 50%
inhibition [2]: < 50%
inhibition [3]: 79%
inhibition [4]: < 50%
inhibition [5]: < 50%
inhibition [6]: < 50%
inhibition [7]: < 50%

CN1CCN(c2ccc(-c3cnc4c(c3)N(Cc3cc(Cl)ccc3Cl)CCN4)cn2)CC1
inhibition [1]: < 50%
inhibition [2]: < 50%
inhibition [3]: < 50%
inhibition [4]: < 50%
inhibition [5]: < 50%
inhibition [6]: < 50%
inhibition [7]: < 50%
